According to the EternaBench riboswitch data:

System: MS2 coat protein
Experiment: apparent Kd, MS2 coat protein; higher = weaker binding; RNA-MaP array; FMN 200 µM where present
Method in brief: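 The apparent Kd comes from binding curves fitted cluster by cluster, filtered, and summarised as a median. Those curves followed SNAP-549-labelled MS2 coat protein from 0.7 or 1.5 nM, doubling to 3 µM, on Illumina sequencing-chip clusters where stalled E. coli RNA polymerase had transcribed the designs, without and then with constant ligand. The buffer was 100 mM Tris-HCl pH 7.5, 80 mM KCl, 4 mM MgCl2, BSA, DTT, yeast tRNA and Tween-20, and green signal was normalised to red-channel RNA signal and control-cluster median Fmax.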

[1] = designed as: OFF switch for flavin mononucleotide, no ligand
[2] = ligand present: flavin mononucleotide, designed as: OFF switch for flavin mononucleotide
[3] = designed as: ON switch for flavin mononucleotide, no ligand
[4] = ligand present: flavin mononucleotide, designed as: ON switch for flavin mononucleotide

Sequence | apparent Kd [1] [nM] | apparent Kd [2] [nM] | apparent Kd [3] [nM] | apparent Kd [4] [nM]
AAGGUGAGAGGAUAUACAUGAGGAUCACCCAUGUGCCGGCCCUCCACAUAUGCCUUGUGUAGAAGGCUCCCGAA | 14.5 | 14.9 |  | 
UGGUACAUGGGAGGAUAUCCUCAAGAGACAUGAGGAUCACCCAUGUAUUAUAAGCCUAAUGGCAUGGAGAAGGCCCAUGUACCU |  |  | 467 | 49
AGAAAACAUGAGGAUCACCCAUGUAGAAAUAUGGGAGGAUAUACAAAGACGAAAGUCGAGGUAGAAGGCCUAAAGA |  |  | 100 | 23.4
GGUACCAUCACAGGAUAUGCUAUCCUUUGGGUAGCAGAAGGGUGUAACAUGAGGAUCACCCAUGUGGUGCCAGGGCGUGAGCCC |  |  | 496 | 49.9
UUACUAUAACAGAAGGGUAGAUAGUAUAUAAAUGCAGGAUAUGUUACAUGAGGAUCACCCAUGUUUCACCCACAUGAGGAUCAC | 28.5 | 40.7 |  | 
GUGUACAGAGGAUAUACAUGAGCAUGGAAACAUGCAUCUUCACAUGAGGAUCACCCAUGUAGAAGGCUGUACAC | 227 | 75 |  | 
UCCUUACAUGAGGAUCACCCAUGUCAGGAUAUCUCCACACUGCGCUUGCGCAGUGUAUAGAGAAGGGACGGGCU | 34.2 | 26.2 |  | 
GCGUUCUUGUAGAAGGUACAUACAAUAUCUUAUAAACACAUGACACAUGAGGAUCACCCAUGUUGUAAGGAUAUACAUGAACGC |  |  | 6.29 | 7.73
GCGUUGAACGAGAAGGCCAAUACAUGAGGAUCACCCAUGUUAAGAUGUUUUGGAGGAUAUCGUACGUCGUCUCAUGAGCAACGC | 6.21 | 7.03 |  | 
AAAAAAAAAAGACAGGAUAUACAAUAUAUUACAUGAGGAUCACCCAUGUUUUUUUUUUAAUUAAAGUAGAAGGGUCAAAAAAAAAA |  |  | 52.2 | 40
AAUUAGUGAGGAUAUACGGGAGGGAGGGAGGGAGGGAGGGAGUAGAAGGCACAUGAGGAUCACCCAUGUAAUUA | 15.1 | 22.7 |  | 
CAGUUCUGAGGAUAUCCACCCUCGUACAUGAGGAUCACCCAUGUUUCCCUCUGGGCUUUCGGAGAAGGCAGGUAUC | 51.4 | 50.4 |  | 
AGAUAACAUGUAGGAUAUCGAGGCCUGAGGCCUCGAGAAGGACAUGAGGAUCACCCAUGUUUGCCGAGCAUGGAAUCCCGCACU | 58.6 | 425 |  | 
UUUUUUUUACAGAAGGGAAUCAUGAUUUUUUGUUUUUACAUGAGGAUCACCCAUGUUUAUCUUUUUCAGGAUAUGUAUUUUUUU |  |  | 61.3 | 32
UGGUACAUGGGAGGAUAUGGGUUGAUAACAUGAGGAUCACCCAUGUUAAAUAUGCCUAGUGGCAACUAGAAGGCCCAUGUACCU |  |  | 317 | 51
AUAUCUCCCUAGAAGGUGGAACGACAAUUGCAUCACGUAGUUGGCGAUCCAAGGAUAUGGGACAUGAGGAUCACCCAUGUGGAU |  |  | 16.4 | 8.81
AAAGGACGAGGAUAUACAUGAGGAUCACCCAUGUAAAAAGCGUAGCAAAAGUGCUUAUGUAGAAGGCGUCCAAA | 21.9 | 59.2 |  | 
GAUUAACAUGAGGAUCACCCAUGUGAGGAUAUGGAAUGGCUCAUUUUUUGAUUCCCGUCUAGAAGGCACAUCUU | 71.8 | 83.8 |  | 
UUUUUGUGAGGAUAUCAGUAGUAAAAUAAAUAAAUUACUACUGAGAAGGCACAUGAGGAUCACCCAUGUUCCUU | 14 | 30.3 |  | 
GCGAUUUUGUAAGGAUAUACACGAGUUUCAAGUGUAGAAGGUACUUACAUGAGGAUCACCCAUGUAUACAUGGAUAAUAGUCGC |  |  | 548 | 84.2
GCUAGGAUGUGAGGAUAUGCUGAGGAUACUUCAGCAGAAGGCACAUGAGGAUCACCCAUGUACACUUAUCAUAAAUACCCUAGC | 12.7 | 16.2 |  | 
UUGGACAUCGUAGGAUAUGUAGGAUAUUCCUACAUGAGGAUCACCCAUGUUGACAUGGAAGAAGGACAGAAGGACGAUGUCCAU |  |  | 207 | 4.12
GUUAAGGUAGGAUAUACGAGAAUAUAGGGUAGAUAUAUAACACAUGAGGAUCACCCAUGUAGAAGGACCAAUUG | 33.8 | 95.6 |  | 
GAUAAUAUAGGAUAUACAUGAGGAUCACCCAUGUCCCGAUAUUAGGAGGACCUCCUCGGUAGAAGGAUAUGUGC | 129 | 131 |  | 
GGAUAGGACAGAGGAUAUACGUGCUAGAGAUACUAGCAAAAUUCCCUCACAUGAGGAUCACCCAUGUAGAAGGCUGUCCUAUCG | 5.68 | 49.6 |  | 
AGCUAGUACCGAGGAUAUACGUACAUGAGGAUCACCCAUGUAUACAUGAAUUAAUGAGACUACAUGUAGAAGGCGGUACUAGCA |  |  | 51.4 | 14.2
CCGGAUAUGCAGGAUAUCGUAUCGGAUACGAUACGAGAAGGGUAUACAUGAGGAUCACCCAUGUGUCCUACCGG | 22.8 | 31.5 |  | 
GCAGGCUUCGAGAAGGACAUGAGGAUCACCCAUGUGCGUGUGAAGCAGCCGUGAGGCUGCAUCAUGUAGGAUAUCGGAGUCUGU | 77.8 | 650 |  | 

Sequence | apparent Kd [1] [nM] | apparent Kd [2] [nM] | apparent Kd [3] [nM] | apparent Kd [4] [nM]
CGGAUCGCAUGAGGAUAUGGUCAGGUUUCCUGACCAGAAGGCAUGUCAUAAGACAUGAGGAUCACCCAUGUAGUUAAGAUCCGA |  |  | 577 | 40.2
AUUAAUUAAUUAAUACAUGAGGAUCACCCAUGUAAUAAGAUCUAGGAUAUCAGCUCGAUUAGAGCUGAGAAGGAGAUCACAUGU |  |  | 46.8 | 39.5
GUCGGAAACGACAAACGUAGCAUACGAGAAGGCUGAUCCGCGACAUGAGGAUCACCCAUGUAGUUAGAGGAUAUUGGAUGCUAC |  |  | 81.7 | 17.3
CGAUAUAUGAAGGGCGAAAACGCACAUGAGGAUCACCCAUGUAGAAGGCGAUCCGCAACGCGGAUCGAGGAUAUAUAGUAUACA | 21.1 | 23 |  | 
GUAGCUACAUGAGGAUCACCCAUGUAGGAUAUCGCUAUUGUAAUCAUGAAACAUGAUUACAAUAGCGAGAAGGACGUUAGCUAC | 6.31 | 7.31 |  | 
UUGUUACAUGAGGAUCACCCAUGUGAGGAUAUGUGUAUCCCUAAAAAAGUGUGGGACCACAGAAGGUACUUGGA | 54.6 | 68.1 |  | 
AAGGGACAUGAGGAUCACCCAUGUGAGGAUAUGCUAUGGAAAAUAAAAAAUAAACAUAGCAGAAGGCAUAAAAA | 64.9 | 97 |  | 
CGCUCACAUGAGGAUCACCCAUGUCCUAGGAGGUCAGGAUAUAGCUCGGAUGCGUUGAGGCUAGAAGGGACAGCUG |  |  | 259 | 84.7
UCGGCGCGAGGAUAUGCGGUUCCUGCUUCGGGCCGGAGCGUACAUGAGGAUCACCCAUGUAGAAGGCGCGCCGC | 14.2 | 14.6 |  | 
GUAUUUGGUUAGGAUAUUGACUCGAGAUCGAGAUAAGAAGGAGCCACAUGAGGAUCACCCAUGUCUAUCCAAGA | 27 | 29.6 |  | 
GUCAGCUCGCGAGGAUAUACAACACUGCUUCGGCAGUGUAUUAAGAUCACAUGAGGAUCACCCAUGUAGAAGGCACGAGCUGAU | 10.4 | 145 |  | 
GCGCAUUUUAGAUUUAUAUAAUUUUCAGAAGGUGAAUAGUCGACAUGAGGAUCACCCAUGUAUUUCAAGGAUAUGAUUUAGCGC |  |  | 68.6 | 13
AAUUGACACGUAGGAUAUCGCUCUUAAUUAACACGAGAAGGACGUACAUGAGGAUCACCCAUGUUAAAUGGUGUAGAUUAGUUG | 219 | 599 |  | 
AUCCUGCGAGGAUAUACAUAAUUUUUUUCAUUUUGUUUCGAACAUGAGGAUCACCCAUGUAGAAGGUGCUACAC | 32.1 | 29 |  | 
AGGAGGUCAGGAUAUGCAUGGCGGGACUUGCGUCGUGGCGUGCAGAAGGGACAUGAGGAUCACCCAUGUGGAGU | 113 | 139 |  | 
UUGGUAUUCGUAGGAUAUCUGUCGCCACCGUGUGGAGAAGGACGAACAUGAGGAUCACCCAUGUAUCAUGGUGUGGGCGUUGUC | 100 | 106 |  | 
GUAGUUUAUGUAGGAUAUGCGAGGCGAGCCUAAGCAGAAGGACAUGAGGAUCACCCAUGUAUUGCGGUCUGCGUUCAGAUCGCU | 33.2 | 133 |  | 
UCAUAAAUUCGAGGAUAUCGGUGAUAAAGAAGACGAGAAGGCGAUUAGAGAGAGAUGGUUAUAGACAUGAGGAUCACCCAUGUU |  |  | 33.9 | 24.1
GCGUAUUAGGUGUAGCUAGACAUUCAAGAAGGGUGAAGAACAUGAGGAUCACCCAUGUAGUUGGUACAGGAUAUUGAUUUACGC |  |  | 897 | 176
ACAGUUGAAGCAGGAUAUGUACAUGAGGAUCACCCAUGUUGUCUGAGCGACUGGGAGUGCUAGCUACAGAAGGGCUUUACGACC | 12.9 | 77 |  | 
CUCUGACAUGAGGAUCACCCAUGUGAGGAUAUGAUGCAGCAGUGGUCUACGCUGUGCAUCAGAAGGCACAUGUG | 101 | 33.4 |  | 
CAGUAGAUCCGAGGAUAUACAAUCCGGAAACGGUACAUGAGGAUCACCCAUGUAGAAGGCGGAUCUACAGGUACUAAAGUACCU | 5.56 | 8.31 |  | 
CCAUAAAGGUAGGAUAUCGAUUUUAAUUAAUAUCGAGAAGGGUCAACAUGAGGAUCACCCAUGUCAGCAUGUAA | 60.9 | 58.7 |  | 
UUCAUGUGAGGAUAUAGUACUCCUUCUAUUAUUUUUGAGUAUUAGAAGGCACAUGAGGAUCACCCAUGUAGUAC | 28.1 | 46.9 |  | 
AGCUAGUCAGGAUAUGCAUACAUGUCAAAAGACGUGAAGGGACAUGAGGAUCACCCAUGUAGAAGGGACUAGCA | 40.4 | 67.9 |  | 
GGAUCGUAUGUCAGGAUAUACCACUGGAUACAGUGGUAGAAGGGACAUGAGGAUCACCCAUGUCCUAUCGAUCC | 13 | 16.6 |  | 
GAUUCGCGUGAGAAGGACAUGAGGAUCACCCAUGUAGGAUAUCACGGUCCGUAGAGGAUUUCAAACCGUACUGGGUCAUAGUGU |  |  | 14.4 | 6.56
